Assay results: ChEMBL document CHEMBL3992532, “Structure-Based Design of Macrocyclic Factor XIa Inhibitors: Discovery of the Macrocyclic Amide Linker” (J Med Chem, 2017)

Legend:
Coagulation factor XI = Coagulation factor XI (Homo sapiens, UniProt P03951); assay: Inhibition of human coagulation factor 11a using pyroGlu-Pro-Arg-pNA as substrate after 10 to 120 mins at 37 degC by spectrophotometric method
How it was run: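 Purified human proteases, 37 °C; reaction started by adding enzyme to substrate (up to 4× Km) ± inhibitor; compound from DMSO, 1% DMSO final except where noted. […] Buffers: FXIa, chymotrypsin, tPA, plasmin, urokinase in 50 mM HEPES pH 7.4, 145 mM NaCl, 5 mM KCl, 0.1% PEG 8000; FXa, thrombin, trypsin, plasma kallikrein, aPC in 100 mM Na phosphate pH 7.4, 200 mM NaCl, 0.5% PEG 8000; FIXa in 50 mM Tris pH 7.4, 100 mM NaCl, 5 mM CaCl2, 0.5% PEG 8000, 2% DMSO.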

Plasma = assay: Anticoagulant activity in human plasma assessed as concentration required to produce 50% increase in activated partial thromboplastin time; assay type: functional
How it was run: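 Citrated (one-tenth volume 0.11 M) plasma from healthy volunteers, spun 2,000 g 10 min, kept on ice; 10 mM DMSO stock diluted in plasma, up to 7 concentrations; aPTT on automated coagulometer, duplicates as mean ratio to baseline; EC1.5x (50% prolongation) by linear interpolation, as total plasma concentration.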

[1] = Half life in human liver microsomes; assay type: ADME, microsome
[2] = Half life in dog liver microsomes; assay type: ADME, Canis lupus familiaris, microsome
Canis familiaris [3] = assay: AUC in Beagle dog at 0.4 mg/kg, po administered via gavage as cassette dose by LC-MS/MS method; assay type: ADME, organism-based, Canis lupus familiaris; conditions: in vivo
How it was run: (§1)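 Dog PK vehicles as footnoted: iv in 70% PEG 400/20% water/10% ethanol; po either 70% PEG 400/20% TPGS/10% ethanol or the same PEG 400/water/ethanol vehicle used for iv.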

Canis familiaris [4] = assay: Oral bioavailability in Beagle dog at 0.4 mg/kg administered via gavage as cassette dose by LC-MS/MS method; assay type: ADME, organism-based, Canis lupus familiaris; conditions: in vivo; how it was run: as §1
[5] = Volume of distribution at steady state in Beagle dog at 0.2 mg/kg, iv administered as 10 mins infusion or 0.4 mg/kg, po via gavage administered as cassette dose by LC-MS/MS method; assay type: ADME, organism-based, Canis lupus familiaris; conditions: in vivo, read-out: Vdss; how it was run: as §1
[6] = Half life in Beagle dog at 0.2 mg/kg, iv administered as 10 mins infusion or 0.4 mg/kg, po via gavage administered as cassette dose by LC-MS/MS method; assay type: ADME, organism-based, Canis lupus familiaris; conditions: in vivo; how it was run: as §1

Sequence of Coagulation factor XI (P03951 19-387 limits assumed): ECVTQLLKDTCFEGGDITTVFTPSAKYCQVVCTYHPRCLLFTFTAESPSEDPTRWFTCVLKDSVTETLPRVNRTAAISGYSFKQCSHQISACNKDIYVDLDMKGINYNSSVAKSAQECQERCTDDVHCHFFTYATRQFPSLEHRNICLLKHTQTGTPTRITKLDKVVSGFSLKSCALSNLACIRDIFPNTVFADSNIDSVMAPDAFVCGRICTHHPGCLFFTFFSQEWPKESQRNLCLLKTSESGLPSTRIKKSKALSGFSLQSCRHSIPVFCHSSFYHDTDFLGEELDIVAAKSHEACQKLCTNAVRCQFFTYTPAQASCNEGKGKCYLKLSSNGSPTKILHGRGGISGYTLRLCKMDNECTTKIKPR
Sequence of Coagulation factor XI (P03951 388-625 limits assumed): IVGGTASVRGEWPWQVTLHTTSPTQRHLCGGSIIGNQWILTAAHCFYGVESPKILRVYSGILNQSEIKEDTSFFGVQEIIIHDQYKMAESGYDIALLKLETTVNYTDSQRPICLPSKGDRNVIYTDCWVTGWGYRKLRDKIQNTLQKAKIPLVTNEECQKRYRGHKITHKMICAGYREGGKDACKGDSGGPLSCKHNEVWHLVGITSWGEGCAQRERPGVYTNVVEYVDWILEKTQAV

Ki (Coagulation factor XI) | half-life [1] | SMILES | EC1.5 (Plasma) | other results
76 nM |  | COC(=O)Nc1ccc2c(c1)OCCCCCC[C@H](NC(=O)/C=C/c1cc(Cl)ccc1-n1cnnn1)c1nc-2c(Cl)[nH]1 | >40 µM | 
264 nM |  | COC(=O)Nc1ccc2c(c1)NC(=O)C/C=C/C[C@H](NC(=O)/C=C/c1cc(Cl)ccc1-n1cnnn1)c1nc-2c[nH]1 | >40 µM | 
0.03 nM | 0.967 h | COC(=O)Nc1ccc2c(c1)NC(=O)CC/C=C/C[C@H](NC(=O)/C=C/c1cc(Cl)ccc1-n1cnnn1)c1nc-2c(Cl)[nH]1 | 0.28 µM | 
600 nM |  | COC(=O)Nc1ccc2c(c1)CCCCCCC[C@H](NC(=O)/C=C/c1cc(Cl)ccc1-n1cnnn1)c1nc-2c[nH]1 |  | 
184 nM |  | COC(=O)Nc1ccc2c(c1)CCCC/C=C/C[C@H](NC(=O)/C=C/c1cc(Cl)ccc1-n1cnnn1)c1nc-2c[nH]1 | >40 µM | 
3.8 nM | 1.03 h | COC(=O)Nc1ccc2c(c1)NC(=O)OCCCC[C@H](NC(=O)/C=C/c1cc(Cl)ccc1-n1cnnn1)c1nc-2c[nH]1 | 0.86 µM | 
0.47 nM | 1.43 h | COC(=O)Nc1ccc2c(c1)NC(=O)CCCCC[C@H](NC(=O)/C=C/c1cc(Cl)ccc1-n1cnnn1)c1nc-2c(Cl)[nH]1 | 0.92 µM | 
 |  | COC(=O)Nc1ccc2c(c1)NC(=O)CC/C=C\C[C@H](NC(=O)/C=C/c1cc(Cl)ccc1-n1cnnn1)c1nc-2c[nH]1 | 12 µM | 
159 nM |  | COC(=O)Nc1ccc2c(c1)OCCCCCC[C@H](NC(=O)/C=C/c1cc(Cl)ccc1-n1cnnn1)c1nc-2c[nH]1 |  | half-life [2]: 1.47 h; AUC (Canis familiaris [3]): 0.119 µM·h; F (Canis familiaris [4]): 17%; Vd [5]: 2.2 L/kg; half-life [6]: 2.1 h
42 nM |  | COC(=O)Nc1ccc2c(c1)CCCCCC[C@H](NC(=O)/C=C/c1cc(Cl)ccc1-n1cnnn1)c1nc-2c(Cl)[nH]1 | 27 µM | 
